In ChEMBL document CHEMBL4138315, “Synthesis and Evaluation of a Novel Bivalent Selective Antagonist for the Mu-Delta Opioid Receptor Heterodimer that Reduces Morphine Withdrawal in Mice” (J Med Chem, 2018):
Active and inactive are the calls of the source. The rule behind the calls is not given here. Where a SMILES comes first, the peptide text is derived from it. [ ]: non-standard residue; d: D form. ξ: configuration not given here. d2Nal = N[C@H](Cc1ccc2ccccc2c1)C(=O)O; ξTic = O=C(O)C1Cc2ccccc2CN1

Experiments:
[1] = target: T1, Opioid receptors; mu & delta (Homo sapiens, UniProt P41143+P35372); assay: Displacement of [3H]-diprenorphine from human mu-delta opioid receptor heterodimer expressed in CHO cell membranes at high site fraction after 80 mins by scintillation counting analysis relative to control
T1 sequence (P35372 whole entry, looked up): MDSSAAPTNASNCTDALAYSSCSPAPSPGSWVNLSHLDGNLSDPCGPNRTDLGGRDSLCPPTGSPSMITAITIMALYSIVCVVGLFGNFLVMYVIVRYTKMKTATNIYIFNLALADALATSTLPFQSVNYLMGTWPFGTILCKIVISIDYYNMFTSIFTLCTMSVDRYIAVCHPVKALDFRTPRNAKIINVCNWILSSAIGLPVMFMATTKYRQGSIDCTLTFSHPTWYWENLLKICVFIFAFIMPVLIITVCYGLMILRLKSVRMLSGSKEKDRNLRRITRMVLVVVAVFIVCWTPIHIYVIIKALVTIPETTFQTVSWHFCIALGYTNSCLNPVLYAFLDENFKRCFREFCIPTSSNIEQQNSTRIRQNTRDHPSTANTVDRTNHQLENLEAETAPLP
T1 sequence (P41143 whole entry, looked up): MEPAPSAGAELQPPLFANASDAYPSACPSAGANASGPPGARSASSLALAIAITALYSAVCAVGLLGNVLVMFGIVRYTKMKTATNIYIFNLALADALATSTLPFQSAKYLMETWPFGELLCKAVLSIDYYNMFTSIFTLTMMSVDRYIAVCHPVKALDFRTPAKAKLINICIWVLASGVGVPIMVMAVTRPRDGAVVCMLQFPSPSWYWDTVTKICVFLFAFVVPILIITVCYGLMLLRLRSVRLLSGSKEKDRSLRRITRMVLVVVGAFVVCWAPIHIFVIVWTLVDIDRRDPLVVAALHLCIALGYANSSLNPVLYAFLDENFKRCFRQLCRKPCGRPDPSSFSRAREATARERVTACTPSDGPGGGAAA

[2] = target: T1, Opioid receptors; mu & delta; assay: Displacement of [3H]-diprenorphine from human mu-delta opioid receptor expressed in CHO cell membranes after 80 mins by scintillation counting analysis
How it was run: (§1)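 Competition binding on MOR-, DOR- or MDOR-CHO membranes used a fixed 3H-diprenorphine level against competitor concentration curves; 30°C, 80 min, GF/B filtration, scintillation counting. Nonspecific binding defined with 500 nM each DMT-Tic-Ala-OH and CTAP. Ki was derived from IC50 and the 3H-diprenorphine KD in each line; MDOR data fitted with a 2-site model. N = 3-4, mean ± SEM.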

Homo sapiens [3] = organism: Homo sapiens; assay: Selectivity ratio of KiH for human mu-delta opioid receptor heterodimer expressed in CHO cell membranes to Ki for human DOR expressed in CHO cell membranes; type: cell-based
[4] = target: T1, Opioid receptors; mu & delta; assay: Antagonist activity at human mu-delta opioid receptor heterodimer expressed in CHO cell membranes assessed as inhibition of CYM51010-induced [35S]-GTPgammaS binding at high site fraction preincubated for 5 mins followed by CYM51010 and [35S]-GTPgammaS addition measured after 80 mins; type: functional
How it was run: (§2)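 Membranes from CHO cells stably expressing human opioid receptor (N-terminal tagged) were preincubated 5 min with antagonist concentration curves, then given 1 µM CYM51010 and 0.1 nM 35S-GTPγS; 30°C, 80 min, GF/B filtration, scintillation counting. Normalized to CYM51010 alone (100%) and vehicle (0%). Fits: 1-site for MOR/DOR (IC50), 2-site for MDOR (IC50HIGH). N = 3-4, duplicate, mean ± SEM.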

[5] = target: T1, Opioid receptors; mu & delta; assay: Antagonist activity at human mu-delta opioid receptor heterodimer expressed in CHO cell membranes assessed as inhibition of CYM51010-induced [35S]-GTPgammaS binding at high site fraction preincubated for 5 mins followed by CYM51010 and [35S]-GTPgammaS addition measured after 80 mins relative to control; type: functional
How it was run: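 35S-GTPγS coupling in MDOR-CHO membranes: 5 min antagonist pre-incubation, then 1 µM CYM51010 plus 0.1 nM 35S-GTPγS, 30°C for 80 min, filtration and scintillation read. A 3-variable 2-site antagonist fit gave FHIGH, the fraction of the high-potency site. N = 3-4 independent experiments.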

Homo sapiens [6] = organism: Homo sapiens; assay: Selectivity ratio of IC50H for human mu-delta opioid receptor heterodimer expressed in CHO cell membranes to IC50 for human DOR expressed in CHO cell membranes; type: cell-based
[7] = target: T2, Delta-type opioid receptor (Homo sapiens, UniProt P41143); assay: Displacement of [3H]-diprenorphine from human DOR expressed in CHO cell membranes after 80 mins by scintillation counting analysis; how it was run: as §1
T2 sequence (P41143 whole entry): as the sequence (P41143 whole entry, looked up) above

[8] = target: T2, Delta-type opioid receptor; assay: Antagonist activity at human DOR expressed in CHO cell membranes assessed as inhibition of CYM51010-induced [35S]-GTPgammaS binding preincubated for 5 mins followed by CYM51010 and [35S]-GTPgammaS addition measured after 80 mins; type: functional; how it was run: as §2
[9] = target: T1, Opioid receptors; mu & delta; assay: Antagonist activity at human mu-delta opioid receptor heterodimer expressed in CHO cell membranes assessed as inhibition of DAMGO-induced [35S]-GTPgammaS binding preincubated for 5 mins followed by DAMGO and [35S]-GTPgammaS addition measured after 80 mins; type: functional
How it was run: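 MDOR-CHO membranes were preincubated 5 min with antagonist concentration curve, then 1 µM DAMGO and 0.1 nM 35S-GTPγS were added. Incubated 30°C, 80 min; filter harvest, scintillation counting. Normalized to agonist alone and vehicle. N = 3 independent experiments in duplicate.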

[10] = target: Kappa-type opioid receptor (Homo sapiens) (UniProt P41145); assay: Antagonist activity at human KOR expressed in CHO cell membranes assessed as inhibition of U50488-induced [35S]-GTPgammaS binding preincubated for 5 mins followed by U50488 and [35S]-GTPgammaS addition measured after 80 mins; type: functional
Chain of Kappa-type opioid receptor (Homo sapiens) (P41145 whole entry): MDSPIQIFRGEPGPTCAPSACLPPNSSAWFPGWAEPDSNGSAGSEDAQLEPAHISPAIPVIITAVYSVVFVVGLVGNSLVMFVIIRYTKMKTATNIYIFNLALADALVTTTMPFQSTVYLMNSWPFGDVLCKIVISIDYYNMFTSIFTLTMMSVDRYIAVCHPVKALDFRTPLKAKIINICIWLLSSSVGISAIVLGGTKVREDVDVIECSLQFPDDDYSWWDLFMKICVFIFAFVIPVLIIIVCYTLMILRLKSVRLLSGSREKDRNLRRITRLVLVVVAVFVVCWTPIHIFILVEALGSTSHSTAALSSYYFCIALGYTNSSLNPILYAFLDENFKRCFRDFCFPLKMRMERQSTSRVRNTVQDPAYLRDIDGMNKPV
How it was run: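 KOR-CHO membranes (human receptor, N-terminal tag), antagonist concentration curve preincubated 5 min, then 1 µM U50,488 plus 0.1 nM 35S-GTPγS added. Incubated 30°C, 80 min; filtration and scintillation counting. Vehicle 0.1% DMSO in assay buffer with 0.1% BSA. Normalized to agonist alone (100%) and vehicle (0%). One-site curve fit; N = 3 independent experiments in duplicate.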

Mus musculus = organism: Mus musculus; assay: Antinociceptive activity in CD1 mouse assessed as reduction in CYM51010-induced nociception at 10 nmol pretreated for 5 mins followed by CYM51010 injection measured up to 2 hrs by tail flick assay; type: functional, organism-based
Mu-type opioid receptor [11] = target: T3, Mu-type opioid receptor (Homo sapiens, UniProt P35372); assay: Displacement of [3H]-diprenorphine from human MOR expressed in CHO cell membranes after 80 mins by scintillation counting analysis; how it was run: as §1
T3 sequence (P35372 whole entry): as the sequence (P35372 whole entry, looked up) above

Mu-type opioid receptor [12] = target: T3, Mu-type opioid receptor; assay: Antagonist activity at human MOR expressed in CHO cell membranes assessed as inhibition of CYM51010-induced [35S]-GTPgammaS binding preincubated for 5 mins followed by CYM51010 and [35S]-GTPgammaS addition measured after 80 mins; type: functional; how it was run: as §2
[13] = target: T1, Opioid receptors; mu & delta; assay: Antagonist activity at human mu-delta opioid receptor heterodimer expressed in CHO cell membranes assessed as inhibition of CYM51010-induced [35S]-GTPgammaS binding at high site fraction at 100 uM preincubated for 5 mins followed by CYM51010 and [35S]-GTPgammaS addition measured after 80 mins relative to control; type: functional

## N[C@@H](Cc1ccc(O)cc1)C(=O)N1Cc2ccccc2C[C@@H]1C(=O)NCC(=O)NCCC(=O)NCCCCCC(=O)N[C@H](CCCCNC(=O)CCCCCNC(=O)CNC(=O)[C@@H](Cc1cccc2ccccc12)NC(=O)[C@H](Cc1ccccc1)NC(=O)[C@@H]1CCCN1C(=O)[C@@H](N)Cc1ccc(O)cc1)C(=O)O
[1]
  Imax: 15%
[2]
  KiH: 8.1 nM
Homo sapiens [3]
  Ratio Ki: 35
[4]
  IC50H: 20 nM
[5]
  Imax: 41%
Homo sapiens [6]
  Ratio IC50: 5

## NCCCC[C@H](NC(=O)CCCNC(=O)CNC(=O)[C@@H]1Cc2ccccc2CN1C(=O)[C@@H](N)Cc1ccc(O)cc1)C(=O)O
[7]; cho
  Ki: 250 nM

## N[C@@H](Cc1ccc(O)cc1)C(=O)N1Cc2ccccc2CC1C(=O)O (stereo partly specified) (H-Tyr-[ξTic]-OH)
[7]
  Ki: 230 nM
[4]
  IC50H: 250 nM
[5]
  Imax: 44%
[8]
  IC50: 100 nM
[9]
  IC50: 36.9 nM
[10]
  inhibition: inactive
Mus musculus
  Activity: inactive

## NC(=O)[C@@H](Cc1ccc2ccccc2c1)NC(=O)[C@H](Cc1ccccc1)NC(=O)[C@@H]1CCCN1C(=O)[C@@H](N)Cc1ccc(O)cc1 (H-YPF[d2Nal]-NH2)
Mu-type opioid receptor [11]
  Ki: > 1000 nM
[4]
  IC50H: > 1000 nM
Mu-type opioid receptor [12]
  IC50: > 1000 nM
[9]
  IC50: >= 3333 nM
[10]
  inhibition: inactive
[13]
  Imax: 0.43%

## N[C@@H](Cc1ccc(O)cc1)C(=O)N1Cc2ccccc2C[C@H]1C(=O)NCC(=O)NCC(=O)N[C@@H](CCCCNC(=O)CNC(=O)[C@@H](Cc1cccc2ccccc12)NC(=O)[C@H](Cc1ccccc1)NC(=O)[C@@H]1CCCN1C(=O)[C@@H](N)Cc1ccc(O)cc1)C(=O)O
[7]; cho
  Ki: 270 nM
Mu-type opioid receptor [11]; cho
  Ki: > 1000 nM
[8]; cho
  IC50: 58 nM
Mu-type opioid receptor [12]; cho
  IC50: > 1000 nM

## N[C@@H](Cc1ccc(O)cc1)C(=O)N1Cc2ccccc2C[C@H]1C(=O)NCC(=O)NCCC(=O)NCCCCCC(=O)N[C@@H](CCCCNC(=O)CCCCCNC(=O)CNC(=O)[C@@H](Cc1cccc2ccccc12)NC(=O)[C@H](Cc1ccccc1)NC(=O)[C@@H]1CCCN1C(=O)[C@@H](N)Cc1ccc(O)cc1)C(=O)O
[7]; cho
  Ki: 290 nM
Mu-type opioid receptor [11]; cho
  Ki: > 1000 nM
[8]; cho
  IC50: 100 nM
Mu-type opioid receptor [12]; cho
  IC50: > 1000 nM

## NCCCC[C@@H](NC(=O)CCCNC(=O)CNC(=O)[C@H]1Cc2ccccc2CN1C(=O)[C@@H](N)Cc1ccc(O)cc1)C(=O)O
[4]
  IC50H: 170 nM
[5]
  Imax: 28%

## N[C@@H](Cc1ccc(O)cc1)C(=O)N1Cc2ccccc2C[C@@H]1C(=O)NCC(=O)NCC(=O)NCCCCCC(=O)NCCC(=O)N[C@H](CCCCNC(=O)CCNC(=O)CCCCCNC(=O)CCNC(=O)CNC(=O)[C@@H](Cc1cccc2ccccc12)NC(=O)[C@H](Cc1ccccc1)NC(=O)[C@@H]1CCCN1C(=O)[C@@H](N)Cc1ccc(O)cc1)C(=O)O
[1]
  Imax: 12%
[2]
  KiH: 16 nM
Homo sapiens [3]
  Ratio Ki: 15
[4]
  IC50H: 48 nM
[5]
  Imax: 37%
Homo sapiens [6]
  Ratio IC50: 2

## N[C@@H](Cc1ccc(O)cc1)C(=O)N1Cc2ccccc2C[C@H]1C(=O)NCC(=O)NCC(=O)NCCCCCC(=O)NCCC(=O)N[C@@H](CCCCNC(=O)CCNC(=O)CCCCCNC(=O)CCNC(=O)CNC(=O)[C@@H](Cc1cccc2ccccc12)NC(=O)[C@H](Cc1ccccc1)NC(=O)[C@@H]1CCCN1C(=O)[C@@H](N)Cc1ccc(O)cc1)C(=O)O
[7]; cho
  Ki: 230 nM
Mu-type opioid receptor [11]; cho
  Ki: > 1000 nM
[8]; cho
  IC50: 94 nM
Mu-type opioid receptor [12]; cho
  IC50: > 1000 nM

## N[C@@H](Cc1ccc(O)cc1)C(=O)N1Cc2ccccc2C[C@H]1C(=O)NCC(=O)NCCCC(=O)N[C@@H](CCCCNC(=O)CCNC(=O)CNC(=O)[C@@H](Cc1cccc2ccccc12)NC(=O)[C@H](Cc1ccccc1)NC(=O)[C@@H]1CCCN1C(=O)[C@@H](N)Cc1ccc(O)cc1)C(=O)O
[7]; cho
  Ki: 98 nM
Mu-type opioid receptor [11]; cho
  Ki: > 1000 nM
[8]; cho
  IC50: 68 nM
Mu-type opioid receptor [12]; cho
  IC50: > 1000 nM

## N[C@@H](Cc1ccc(O)cc1)C(=O)N1Cc2ccccc2C[C@@H]1C(=O)NCC(=O)NCCCCC(=O)N[C@H](CCCCNC(=O)CNC(=O)[C@@H](Cc1cccc2ccccc12)NC(=O)[C@H](Cc1ccccc1)NC(=O)[C@@H]1CCCN1C(=O)[C@@H](N)Cc1ccc(O)cc1)C(=O)O
[1]
  Imax: 12%
[2]
  KiH: 2 nM
Homo sapiens [3]
  Ratio Ki: 58
[4]
  IC50H: 2.1 nM
[5]
  Imax: 39%
Homo sapiens [6]
  Ratio IC50: 28

## N[C@@H](Cc1ccc(O)cc1)C(=O)N1Cc2ccccc2C[C@H]1C(=O)NCC(=O)NCCCCC(=O)N[C@@H](CCCCNC(=O)CNC(=O)[C@@H](Cc1cccc2ccccc12)NC(=O)[C@H](Cc1ccccc1)NC(=O)[C@@H]1CCCN1C(=O)[C@@H](N)Cc1ccc(O)cc1)C(=O)O
[7]; cho
  Ki: 120 nM
Mu-type opioid receptor [11]; cho
  Ki: > 1000 nM
[8]; cho
  IC50: 58 nM
Mu-type opioid receptor [12]; cho
  IC50: > 1000 nM

## N[C@@H](Cc1ccc(O)cc1)C(=O)N1Cc2ccccc2C[C@@H]1C(=O)NCC(=O)NCC(=O)N[C@H](CCCCNC(=O)CNC(=O)[C@@H](Cc1cccc2ccccc12)NC(=O)[C@H](Cc1ccccc1)NC(=O)[C@@H]1CCCN1C(=O)[C@@H](N)Cc1ccc(O)cc1)C(=O)O
[1]
  Imax: 12%
[2]
  KiH: 2.5 nM
Homo sapiens [3]
  Ratio Ki: 110
[4]
  IC50H: 3.4 nM
[5]
  Imax: 43%
Homo sapiens [6]
  Ratio IC50: 17

## N[C@@H](Cc1ccc(O)cc1)C(=O)N1Cc2ccccc2C[C@@H]1C(=O)NCC(=O)NCCCC(=O)N[C@H](CCCCNC(=O)CCNC(=O)CNC(=O)[C@@H](Cc1cccc2ccccc12)NC(=O)[C@H](Cc1ccccc1)NC(=O)[C@@H]1CCCN1C(=O)[C@@H](N)Cc1ccc(O)cc1)C(=O)O
[1]
  Imax: 9%
[2]
  KiH: 1.3 nM
Homo sapiens [3]
  Ratio Ki: 78
[4]
  IC50H: 1.6 nM
[5]
  Imax: 43%
Homo sapiens [6]
  Ratio IC50: 43
